pIC50: −log10 of the molar value. Calls of active or inactive are those of the source. No cut-off for these calls is given here.
Experiments:
Activin receptor type-1 [1] = molecular target: T1, Activin receptor type-1 (Homo sapiens, UniProt Q04771); test: Inhibition of human recombinant N-terminal GST tagged ALK2 (147 to end residues) expressed in baculovirus infected in Sf9 cells assessed as loss of peptide phosphorylation activity using peptide substrate in presence of ATP and measured after 3 hrs by HTRF assay
T1 sequence (Q04771 whole entry): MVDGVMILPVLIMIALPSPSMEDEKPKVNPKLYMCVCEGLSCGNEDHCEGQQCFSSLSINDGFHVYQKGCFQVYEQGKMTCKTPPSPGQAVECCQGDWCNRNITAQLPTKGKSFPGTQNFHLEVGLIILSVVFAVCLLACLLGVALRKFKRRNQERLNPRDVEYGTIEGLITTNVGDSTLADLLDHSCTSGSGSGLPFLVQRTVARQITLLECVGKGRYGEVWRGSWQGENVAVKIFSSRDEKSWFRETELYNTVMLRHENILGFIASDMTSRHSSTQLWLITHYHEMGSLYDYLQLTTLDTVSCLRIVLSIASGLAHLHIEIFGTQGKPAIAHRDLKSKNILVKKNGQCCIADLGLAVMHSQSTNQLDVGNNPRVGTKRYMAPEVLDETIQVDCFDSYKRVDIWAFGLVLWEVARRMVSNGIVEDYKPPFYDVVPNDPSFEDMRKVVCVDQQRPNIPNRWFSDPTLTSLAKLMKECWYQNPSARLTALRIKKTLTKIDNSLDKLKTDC
Outline: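 HTRF activity assay measuring loss of ALK2 phosphorylation of a peptide substrate. IC50 values were determined.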

Activin receptor type-1 [2] = molecular target: T1, Activin receptor type-1; test: Inhibition of ALK2 in human HeLa cells assessed as reduction in BMP-7 induced SMAD1 phosphorylation incubated for 1 hr followed BMP-7 stimulation for 30 mins by HTRF assay; type: cell-based
Outline: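 HeLa cells were stimulated with BMP7. Inhibition of BMP7-induced SMAD1 phosphorylation was read by HTRF and an IC50 was derived.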

[3] = Protein binding in human plasma assessed as free fraction measured after 2 hrs by LC-MS/MS analysis; type: ADME, cell-free
[4] = Oral bioavailability in Sprague-Dawley rat at 3 mg/kg measured upto 24 hrs post dose by LC/MS/MS analysis; type: ADME, organism-based; conditions: in vivo
[5] = AUC (0 to 24 hrs) in C57BL/6 mouse liver at 10 mg/kg, po; type: ADME, organism-based; parameters: time < 24 hr, dose 10 mg/kg, route po
Outline: (§1)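 Female C57BL/6 mice were given a single oral dose of 10 mg/kg. Compound concentrations in liver and plasma were measured, and AUC was calculated over 0–24 h.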

[6] = In vivo inhibition of ALK2 in C57BL/6 mouse assessed as reduction in hepcidin level in plasma at 10 mg/kg, po measured after 4 hrs post dose relative to control; type: functional
Cytochrome P450 1A2 = molecular target: T2, Cytochrome P450 1A2 (Homo sapiens, UniProt P05177); test: Inhibition of CYP1A2 (unknown origin); type: ADME
T2 sequence (P05177 whole entry): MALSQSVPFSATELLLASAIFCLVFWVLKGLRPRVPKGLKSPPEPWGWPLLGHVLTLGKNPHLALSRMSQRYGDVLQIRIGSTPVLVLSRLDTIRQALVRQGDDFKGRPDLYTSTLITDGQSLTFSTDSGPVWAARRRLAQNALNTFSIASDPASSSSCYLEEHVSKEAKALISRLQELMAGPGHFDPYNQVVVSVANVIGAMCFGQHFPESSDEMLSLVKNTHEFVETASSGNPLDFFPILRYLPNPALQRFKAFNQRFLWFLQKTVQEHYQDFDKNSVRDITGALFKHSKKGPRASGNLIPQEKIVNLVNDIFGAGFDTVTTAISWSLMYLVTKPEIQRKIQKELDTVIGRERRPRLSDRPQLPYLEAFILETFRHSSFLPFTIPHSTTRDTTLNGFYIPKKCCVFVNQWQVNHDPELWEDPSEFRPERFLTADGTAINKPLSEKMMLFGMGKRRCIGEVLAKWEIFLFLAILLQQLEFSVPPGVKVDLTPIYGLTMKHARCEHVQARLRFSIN

[7] = AUC infinity in Sprague-Dawley rat at 3 mg/kg, po measured upto 24 hrs post dose by LC/MS/MS analysis; type: ADME, organism-based; parameters: time < 24 hrs, dose 3 mg/kg, route po; conditions: in vivo
[8] = Cmax in Sprague-Dawley rat at 3 mg/kg, po measured upto 24 hrs post dose by LC/MS/MS analysis; type: ADME, organism-based; parameters: dose 3 mg/kg, time < 24 hrs, route po; conditions: in vivo
[9] = Half life in Sprague-Dawley rat at 3 mg/kg, po or 1 mg/kg, iv measured upto 24 hrs post dose by LC/MS/MS analysis; type: ADME, organism-based; conditions: in vivo
Hepcidin = molecular target: T3, Hepcidin (Homo sapiens, UniProt P81172); test: Inhibition of Hepcidin in human Huh-7 cells assessed as inhibition of BMP-7 induced hepcidin production incubated for 16 to 24 hrs by ELISA method; type: cell-based
T3 sequence (P81172 whole entry): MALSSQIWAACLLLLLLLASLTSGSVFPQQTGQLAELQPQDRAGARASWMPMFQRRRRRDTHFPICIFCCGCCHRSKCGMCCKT
Outline: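 Huh7 liver cells were stimulated with BMP7. Inhibition of secreted hepcidin was measured and an IC50 was derived.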

[10] = Apparent permeability across apical to basolateral side in human Caco-2 cells at 50 uM incubated for 120 mins by LC/MS/MS analysis
[11] = Volume of distribution at steady state in Sprague-Dawley rat at 3 mg/kg, po or 1 mg/kg, iv measured upto 24 hrs post dose by LC/MS/MS analysis; type: ADME, organism-based; conditions: in vivo
Cytochrome P450 3A4 = Cytochrome P450 3A4 (Homo sapiens, UniProt P08684); test: Inhibition of CYP3A4 (unknown origin); type: ADME
Cytochrome P450 2C8 = molecular target: T4, Cytochrome P450 2C8 (Homo sapiens, UniProt P10632); test: Inhibition of CYP2C8 (unknown origin); type: ADME
T4 sequence (P10632 whole entry): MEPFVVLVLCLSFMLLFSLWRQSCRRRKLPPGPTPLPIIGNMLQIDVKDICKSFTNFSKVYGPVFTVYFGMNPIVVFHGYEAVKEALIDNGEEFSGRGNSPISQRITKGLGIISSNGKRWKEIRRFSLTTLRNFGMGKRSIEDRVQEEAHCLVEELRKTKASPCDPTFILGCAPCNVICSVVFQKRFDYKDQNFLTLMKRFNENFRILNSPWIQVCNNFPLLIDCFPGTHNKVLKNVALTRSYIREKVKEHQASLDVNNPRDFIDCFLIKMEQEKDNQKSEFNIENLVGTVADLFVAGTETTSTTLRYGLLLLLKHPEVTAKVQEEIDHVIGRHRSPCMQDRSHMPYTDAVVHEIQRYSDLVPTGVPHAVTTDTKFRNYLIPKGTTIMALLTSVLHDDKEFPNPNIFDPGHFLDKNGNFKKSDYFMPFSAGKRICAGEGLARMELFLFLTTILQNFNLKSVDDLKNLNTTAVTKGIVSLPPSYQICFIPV

[12] = AUC (0 to 24 hrs) in C57BL/6 mouse plasma at 10 mg/kg, po; type: ADME, organism-based; parameters: time < 24 hr, dose 10 mg/kg, route po; outline: as §1
[13] = Metabolic stability in human liver microsomes assessed as intrinsic clearance at 1uM and measured upto 30 mins in presence of NADPH by LC/MS analysis; type: ADME, Microsome; conditions: read-out: CLH (converted)
Cytochrome P450 2C9 = Cytochrome P450 2C9 (Homo sapiens, UniProt P11712); test: Inhibition of CYP2C9 (unknown origin); type: ADME
Cytochrome P450 2B6 = molecular target: T5, Cytochrome P450 2B6 (Homo sapiens, UniProt P20813); test: Inhibition of CYP2B6 (unknown origin); type: ADME
T5 sequence (P20813 whole entry): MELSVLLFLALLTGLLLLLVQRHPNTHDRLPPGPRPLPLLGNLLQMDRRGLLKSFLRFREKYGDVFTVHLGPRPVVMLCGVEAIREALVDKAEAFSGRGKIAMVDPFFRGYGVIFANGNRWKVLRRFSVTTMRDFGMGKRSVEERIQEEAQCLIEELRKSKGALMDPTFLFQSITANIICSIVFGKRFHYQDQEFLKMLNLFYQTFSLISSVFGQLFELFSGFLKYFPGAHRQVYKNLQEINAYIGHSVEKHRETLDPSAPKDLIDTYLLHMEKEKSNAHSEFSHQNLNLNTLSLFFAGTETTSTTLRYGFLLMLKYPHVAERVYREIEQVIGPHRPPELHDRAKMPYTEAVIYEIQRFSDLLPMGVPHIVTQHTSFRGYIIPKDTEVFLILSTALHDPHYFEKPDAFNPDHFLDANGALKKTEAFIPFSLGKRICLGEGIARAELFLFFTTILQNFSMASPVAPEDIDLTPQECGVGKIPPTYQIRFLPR

hERG (KCNH2) = hERG (KCNH2) (Homo sapiens, UniProt Q12809); test: Inhibition of human ERG at 1 uM by patch clamp assay relative to control; type: toxicity
Outline: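 hERG activity was tested by patch clamp at 1 μM and expressed as percent inhibition.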

Cytochrome P450 2C19 = Cytochrome P450 2C19 (Homo sapiens, UniProt P33261); test: Inhibition of CYP2C19 (unknown origin); type: ADME
Mus musculus = test: In vivo inhibition of ALK2 in C57BL/6 mouse assessed as reduction in hepcidin level in plasma at 10 mg/kg, po measured after 24 hrs post dose; type: functional, organism-based
Cytochrome P450 2D6 = Cytochrome P450 2D6 (Homo sapiens, UniProt P10635); test: Inhibition of CYP2D6 (unknown origin); type: ADME
Sequence of Cytochrome P450 2D6 (P10635 whole entry): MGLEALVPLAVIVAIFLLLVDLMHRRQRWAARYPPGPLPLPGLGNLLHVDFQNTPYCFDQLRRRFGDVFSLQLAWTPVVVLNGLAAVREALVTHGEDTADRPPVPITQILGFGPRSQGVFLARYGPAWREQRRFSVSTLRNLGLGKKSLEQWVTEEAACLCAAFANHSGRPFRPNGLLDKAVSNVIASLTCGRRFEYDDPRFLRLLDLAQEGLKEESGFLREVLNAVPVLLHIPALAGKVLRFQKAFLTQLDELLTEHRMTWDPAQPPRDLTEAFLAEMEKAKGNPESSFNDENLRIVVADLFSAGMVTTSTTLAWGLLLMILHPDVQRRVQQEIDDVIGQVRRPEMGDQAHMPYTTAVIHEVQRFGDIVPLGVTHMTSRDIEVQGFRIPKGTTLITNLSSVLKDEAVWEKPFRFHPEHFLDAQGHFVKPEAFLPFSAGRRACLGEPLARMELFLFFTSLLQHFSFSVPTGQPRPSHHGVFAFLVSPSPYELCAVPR

Sequence of Cytochrome P450 3A4 (P08684 whole entry): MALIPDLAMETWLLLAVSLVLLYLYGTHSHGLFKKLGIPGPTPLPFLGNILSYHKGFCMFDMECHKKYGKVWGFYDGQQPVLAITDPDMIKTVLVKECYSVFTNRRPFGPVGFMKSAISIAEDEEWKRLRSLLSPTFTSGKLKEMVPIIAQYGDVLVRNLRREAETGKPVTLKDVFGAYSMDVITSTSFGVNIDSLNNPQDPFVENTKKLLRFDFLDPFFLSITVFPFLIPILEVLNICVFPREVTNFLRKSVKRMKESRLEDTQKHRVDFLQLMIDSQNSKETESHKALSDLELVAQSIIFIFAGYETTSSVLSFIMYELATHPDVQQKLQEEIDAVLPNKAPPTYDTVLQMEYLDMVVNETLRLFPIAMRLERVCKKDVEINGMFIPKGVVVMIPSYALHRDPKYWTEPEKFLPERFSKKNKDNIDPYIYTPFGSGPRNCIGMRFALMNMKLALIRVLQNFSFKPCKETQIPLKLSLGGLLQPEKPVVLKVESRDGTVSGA
Sequence of Cytochrome P450 2C19 (P33261 whole entry): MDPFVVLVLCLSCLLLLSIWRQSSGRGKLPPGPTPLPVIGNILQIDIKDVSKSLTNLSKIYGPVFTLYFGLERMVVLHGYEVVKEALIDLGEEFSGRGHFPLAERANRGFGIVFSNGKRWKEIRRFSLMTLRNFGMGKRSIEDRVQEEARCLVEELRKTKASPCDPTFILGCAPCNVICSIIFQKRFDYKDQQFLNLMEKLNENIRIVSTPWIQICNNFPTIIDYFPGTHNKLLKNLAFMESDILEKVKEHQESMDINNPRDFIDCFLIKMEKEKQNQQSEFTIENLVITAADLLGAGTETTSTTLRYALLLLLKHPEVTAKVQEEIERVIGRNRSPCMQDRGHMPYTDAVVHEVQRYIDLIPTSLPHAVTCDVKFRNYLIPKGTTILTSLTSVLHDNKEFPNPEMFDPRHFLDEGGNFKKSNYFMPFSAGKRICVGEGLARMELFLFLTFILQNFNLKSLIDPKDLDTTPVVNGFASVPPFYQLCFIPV
Sequence of Cytochrome P450 2C9 (P11712 whole entry): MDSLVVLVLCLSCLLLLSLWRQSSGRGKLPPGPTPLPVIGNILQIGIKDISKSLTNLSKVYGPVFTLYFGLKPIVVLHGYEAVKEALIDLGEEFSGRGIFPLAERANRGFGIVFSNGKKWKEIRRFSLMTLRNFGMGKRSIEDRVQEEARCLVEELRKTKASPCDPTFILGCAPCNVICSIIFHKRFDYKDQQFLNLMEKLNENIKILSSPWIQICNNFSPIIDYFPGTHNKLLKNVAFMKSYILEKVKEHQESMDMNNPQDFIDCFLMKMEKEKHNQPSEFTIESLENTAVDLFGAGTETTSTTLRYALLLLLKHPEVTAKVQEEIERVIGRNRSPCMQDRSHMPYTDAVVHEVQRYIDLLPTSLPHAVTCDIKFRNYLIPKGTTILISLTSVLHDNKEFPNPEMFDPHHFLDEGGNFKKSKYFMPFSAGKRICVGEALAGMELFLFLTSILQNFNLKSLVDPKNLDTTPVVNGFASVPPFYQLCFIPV
Sequence of hERG (KCNH2) (Q12809 whole entry): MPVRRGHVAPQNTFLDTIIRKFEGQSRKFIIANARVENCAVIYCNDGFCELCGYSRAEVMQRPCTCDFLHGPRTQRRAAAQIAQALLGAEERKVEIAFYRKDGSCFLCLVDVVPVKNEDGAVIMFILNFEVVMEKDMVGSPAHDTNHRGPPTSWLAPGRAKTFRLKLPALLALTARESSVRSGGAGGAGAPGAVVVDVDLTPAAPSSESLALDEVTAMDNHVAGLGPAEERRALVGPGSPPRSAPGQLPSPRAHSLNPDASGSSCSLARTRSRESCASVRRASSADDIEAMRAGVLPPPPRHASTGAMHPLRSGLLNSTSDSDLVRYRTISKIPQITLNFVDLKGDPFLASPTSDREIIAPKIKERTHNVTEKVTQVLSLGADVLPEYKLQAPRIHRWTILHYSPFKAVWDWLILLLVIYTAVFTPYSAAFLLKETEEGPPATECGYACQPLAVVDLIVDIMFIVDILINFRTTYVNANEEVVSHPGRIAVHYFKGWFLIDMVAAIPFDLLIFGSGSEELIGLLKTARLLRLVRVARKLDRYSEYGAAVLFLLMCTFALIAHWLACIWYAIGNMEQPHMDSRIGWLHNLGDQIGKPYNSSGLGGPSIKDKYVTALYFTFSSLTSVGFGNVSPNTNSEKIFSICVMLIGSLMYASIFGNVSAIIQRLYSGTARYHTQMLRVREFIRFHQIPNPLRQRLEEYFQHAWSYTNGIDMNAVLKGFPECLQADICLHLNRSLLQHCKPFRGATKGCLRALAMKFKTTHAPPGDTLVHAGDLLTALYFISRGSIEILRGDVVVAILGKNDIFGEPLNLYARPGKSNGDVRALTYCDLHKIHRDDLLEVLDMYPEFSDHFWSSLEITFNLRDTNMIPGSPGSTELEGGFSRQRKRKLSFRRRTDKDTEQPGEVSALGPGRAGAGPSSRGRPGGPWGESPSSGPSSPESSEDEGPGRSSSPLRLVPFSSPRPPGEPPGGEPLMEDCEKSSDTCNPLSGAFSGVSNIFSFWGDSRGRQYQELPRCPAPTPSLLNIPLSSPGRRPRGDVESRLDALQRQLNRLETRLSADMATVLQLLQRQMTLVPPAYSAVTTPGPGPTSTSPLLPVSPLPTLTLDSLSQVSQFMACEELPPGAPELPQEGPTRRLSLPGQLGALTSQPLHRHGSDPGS

COC(=O)N1C[C@@H](C)N(c2ncc3[nH]nc(-c4ccc(N5CCN(C)CC5)c(F)c4)c3n2)[C@@H](C)C1
pIC50 (Activin receptor type-1 [1]): 8.89
pIC50 (Activin receptor type-1 [2]): 6.92

CC1CCCCN1c1ncc2[nH]nc(-c3ccc(N4CCN[C@H](C)C4)nc3)c2n1 (stereo partly drawn)
pIC50 (Activin receptor type-1 [1]): 8.09

COC(=O)N1C[C@@H](C)N(c2ncc3[nH]nc(-c4ccc(N5CCN(C)CC5)cc4)c3n2)[C@@H](C)C1
pIC50 (Activin receptor type-1 [1]): 9.01
fraction unbound at 2 h [3]: 0.043
bioavailability [4]: 85%
AUC(0-t) at 24 h [5]: 376 µM·h
inhibition in vivo at 10 mg/kg [6]: 80%
pIC50 (Cytochrome P450 1A2): < 4.60
AUC(0-inf) [7]: 4.05 µM·h
Cmax [8]: 0.434 µM
half-life [9]: 5.7 h
pIC50 (Hepcidin): 7.47
Papp A→B at 2 h, 50 µM [10]: 45 nm/s
Vdss [11]: 7.6 L/kg
pIC50 (Cytochrome P450 3A4): < 4.60
pIC50 (Cytochrome P450 2C8): < 4.60
AUC(0-t) at 24 h [12]: 26.2 µM·h
CLint scaled at 1 µM [13]: 1 L/h/kg
pIC50 (Cytochrome P450 2C9): < 4.60
pIC50 (Cytochrome P450 2B6): < 4.60
inhibition at 1 µM (hERG (KCNH2)): < 1%
pIC50 (Cytochrome P450 2C19): < 4.60
inhibition (Mus musculus): Active
pIC50 (Cytochrome P450 2D6): < 4.60
pIC50 (Activin receptor type-1 [2]): 7.21

C[C@@H]1CN(c2ccc(-c3n[nH]c4cnc(N5[C@H](C)CNC[C@@H]5C)nc34)cn2)CCN1
pIC50 (Activin receptor type-1 [1]): 6.10

C[C@@H]1CN(c2ccc(-c3n[nH]c4cnc(N5[C@H](C)CN(C(=O)N(C)C)C[C@@H]5C)nc34)cn2)CCN1
pIC50 (Activin receptor type-1 [1]): 8.19
pIC50 (Activin receptor type-1 [2]): 6.46

C[C@@H]1CN(c2ccc(-c3n[nH]c4cnc(N5CCCCC5)nc34)cn2)CCN1
pIC50 (Activin receptor type-1 [1]): 8.09

CC(C)C(=O)N1C[C@@H](C)N(c2ncc3[nH]nc(-c4ccc(N5CCN[C@H](C)C5)nc4)c3n2)[C@@H](C)C1
pIC50 (Activin receptor type-1 [1]): 8.10
pIC50 (Activin receptor type-1 [2]): 6.18

COC(=O)N1C[C@@H](C)N(c2ncc3[nH]nc(-c4ccc(N5CCN[C@H](C)C5)nc4)c3n2)[C@@H](C)C1
pIC50 (Activin receptor type-1 [1]): 9.07
fraction unbound at 2 h [3]: 0.099
bioavailability [4]: 49%
AUC(0-inf) [7]: 0.441 µM·h
Cmax [8]: 0.075 µM
half-life [9]: 3.1 h
pIC50 (Hepcidin): 8.14
Papp A→B at 2 h, 50 µM [10]: 6 nm/s
Vdss [11]: 21.9 L/kg
CLint scaled at 1 µM [13]: 0.9 L/h/kg
pIC50 (Activin receptor type-1 [2]): 7.57

C[C@@H]1CN(c2ccc(-c3n[nH]c4cnc(N5CCCCC5)cc34)cn2)CCN1
pIC50 (Activin receptor type-1 [1]): 7.11

C[C@@H]1CN(c2ccc(-c3n[nH]c4cnc(N5[C@H](C)CN(C(=O)N6CCCC6)C[C@@H]5C)nc34)cn2)CCN1
fraction unbound at 2 h [3]: 0.043
bioavailability [4]: 46%
AUC(0-inf) [7]: 0.669 µM·h
Cmax [8]: 0.151 µM
half-life [9]: 3.8 h
pIC50 (Hepcidin): 7.55
Vdss [11]: 9.2 L/kg
CLint scaled at 1 µM [13]: 1.1 L/h/kg

C[C@@H]1CN(c2ccc(-c3n[nH]c4cnc(N5[C@H](C)CCC[C@@H]5C)nc34)cn2)CCN1
pIC50 (Activin receptor type-1 [1]): 8.60
pIC50 (Activin receptor type-1 [2]): 6.42

COC(=O)N1C[C@@H](C)N(c2ncc3[nH]nc(-c4ccc(N5CCN(C)CC5)nc4)c3n2)[C@@H](C)C1
pIC50 (Hepcidin): 7.24

C[C@@H]1CN(c2ccc(-c3n[nH]c4ccc(N5CCCCC5)nc34)cn2)CCN1
pIC50 (Activin receptor type-1 [1]): 7.02
pIC50 (Activin receptor type-1 [2]): < 5.52

COCC(=O)N1C[C@@H](C)N(c2ncc3[nH]nc(-c4ccc(N5CCN[C@H](C)C5)nc4)c3n2)[C@@H](C)C1
pIC50 (Activin receptor type-1 [1]): 8.14
pIC50 (Activin receptor type-1 [2]): 6.46

C[C@@H]1CN(c2ccc(-c3n[nH]c4cnc(N5[C@H](C)COC[C@@H]5C)nc34)cn2)CCN1
pIC50 (Activin receptor type-1 [1]): 7.64
pIC50 (Activin receptor type-1 [2]): 6.61

CCOC(=O)N1C[C@@H](C)N(c2ncc3[nH]nc(-c4ccc(N5CCN[C@H](C)C5)nc4)c3n2)[C@@H](C)C1
pIC50 (Activin receptor type-1 [1]): 8.31
pIC50 (Activin receptor type-1 [2]): 6.67
